# Legend:
# Format in all cases: functional
# MDA-MB-468 = test: Cytotoxicity against human MDA-MB-468 cells assessed as growth inhibition at 10 uM after 48 hrs by SRB assay; conditions: MDA-MB-468, 48 h, read-out: GI
# Summary of the method: (§1)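 Single-dose screen at 10µM across the sixty-cell-line panel. Percentage growth is derived from SRB-stain OD taken just before compound exposure, after 48 hrs exposure, and in vehicle-treated controls. Negative values indicate cytotoxicity.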
# TK-10 = test: Cytotoxicity against human TK10 cells assessed as growth inhibition at 10 uM after 48 hrs by SRB assay; conditions: TK-10, 48 h, read-out: GI; summary of the method: as §1
# NCI-H226 = test: Cytotoxicity against human NCI-H226 cells assessed as growth inhibition at 10 uM after 48 hrs by SRB assay; conditions: NCI-H226, 48 h, read-out: GI; summary of the method: as §1
# [1] = Cytotoxicity against human OVCAR5 cells assessed as growth inhibition at 10 uM after 48 hrs by SRB assay; conditions: OVCAR-5, 48 h, read-out: GI; summary of the method: as §1
# A498 = test: Cytotoxicity against human A498 cells assessed as growth inhibition at 10 uM after 48 hrs by SRB assay; conditions: A498, 48 h, read-out: GI; summary of the method: as §1
Compound,inhibition of growth at 10 µM (MDA-MB-468),inhibition of growth at 10 µM (TK-10),inhibition of growth at 10 µM (NCI-H226),inhibition of growth at 10 µM [1],inhibition of growth at 10 µM (A498)
CN1C(=O)C(=Cc2cn(Cc3ccccc3Br)c3ccccc23)C(=O)N(C)C1=O,56%,105%,-32%,75%,74%
CN1C(=O)C(=Cc2cn(Cc3ccc(F)cc3)c3ccc(Cl)cc23)C(=O)N(C)C1=O,-70%,19%,-79%,-19%,-95%
COC(=O)c1ccc(Cn2cc(C=C3C(=O)N(C)C(=O)N(C)C3=O)c3cc(C(=O)OC)ccc32)cc1,99%,113%,88%,98%,105%
COC(=O)c1ccc2c(c1)c(C=C1C(=O)N(C)C(=O)N(C)C1=O)cn2Cc1ccc(S(=O)(=O)c2ccccc2)cc1,88%,100%,98%,108%,83%
